Results on 6 molecules are retold here after ChEMBL document CHEMBL1158430, “Bulky 1,4-benzoxazine derivatives with antifungal activity” (2009).

≈ marks a conversion by molar mass, not a printed value. Calls of active or inactive are those of the source. The calls are words filed in the database; no cut-off is given here.

One may read the MIC as the lowest concentration that inhibits growth of the organism. A low value points to greater potency.

Assay [1] relates to Candida albicans. The assay is described as follows: Antifungal activity against Candida albicans PCA-2 after 24 hrs by broth microdilution assay. Format: functional. The settings on record: PCA-2, 24 h. A digest of the protocol: (§1)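 Yeasts kept on Sabouraud agar by serial passage. A single colony was suspended in saline, washed twice, counted by hemocytometer and added at 5 × 10⁴ CFU in RPMI 1640/MOPS pH 7.0 to serial compound dilutions. Compounds were stocked in 20% ethanol. Incubation was at 37 °C. MIC is the lowest concentration giving complete growth inhibition, read visually.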
On the technique in general: In broth dilution the organism is exposed to a series of concentrations in liquid medium.

Assay [2] deals with Nakaseomyces glabratus. Put plainly: Antifungal activity against Candida glabrata after 24 hrs by broth microdilution assay. The class given is functional. A digest of the protocol: as §1
In assay [3] the test system is Nakaseomyces glabratus. Put plainly: Antifungal activity against Candida glabrata after 48 hrs by broth microdilution assay. Format: functional. A digest of the protocol:
as §1

For assay [4], the system named is Cryptococcus neoformans. Put plainly: Antifungal activity against Cryptococcus neoformans 6995 after 48 hrs by broth microdilution assay. The class given is functional. The conditions noted are these: Cryptococcus neoformans, 6995, 48 h.
Assay [5] concerns Cryptococcus neoformans. The assay is described as follows: Antifungal activity against Cryptococcus neoformans CAP67 after 48 hrs by broth microdilution assay. Format: functional. The conditions noted are these: CAP67, 48 h.
Assay [6] deals with Candida albicans. The assay is described as follows: Antifungal activity against Candida albicans PCA-2 after 48 hrs by broth microdilution assay. Format: functional. The conditions noted are these: PCA-2, 48 h. A digest of the protocol: as §1
Assay [7] has as its system Pichia kudriavzevii. The assay is described as follows: Antifungal activity against Candida krusei after 24 hrs by broth microdilution assay. Format: functional. A digest of the protocol:
as §1

Assay [8] relates to Candida albicans. The assay is described as follows: Antifungal activity against Candida albicans CA-6 after 48 hrs by broth microdilution assay. Format: functional. The conditions noted are these: CA-6, 48 h. A digest of the protocol:
as §1

Assay [9] has as its system Candida parapsilosis. Put plainly: Antifungal activity against Candida parapsilosis after 48 hrs by broth microdilution assay. Format: functional. The settings on record: Lodderomyces parapsilosis. A digest of the protocol: as §1
Assay [10] deals with Candida albicans. The assay is described as follows: Antifungal activity against Candida albicans CA-6 infected in CD1 mouse assessed as survival from fungus-induced mortality at 10 mg/kg, ip pretreated 2 hrs before fungus-challenge and once daily for 6 days. The class given is functional. A digest of the protocol: (§2)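 Female outbred CD1 mice, 8–10 weeks old, infected i.v. on day 0 with C. albicans CA-6 blastospores (7 × 10⁵/mouse). Given 10 mg/kg i.p. 2 h before infection, then once daily for 6 consecutive days. Vehicle was 0.2 ml 2% EtOH in saline i.p. Survival monitored over a 30-day observation period. Three repeat experiments, 4 animals/group.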

Assay [11] has as its system Candida albicans. Put plainly: Antifungal activity against Candida albicans CA-6 after 24 hrs by broth microdilution assay. Format: functional. The settings on record: CA-6, 24 h. A digest of the protocol:
as §1

Assay [12] deals with Pichia kudriavzevii. Put plainly: Antifungal activity against Candida krusei after 48 hrs by broth microdilution assay. The class given is functional. A digest of the protocol: as §1
In assay [13] the test system is Candida parapsilosis. Put plainly: Antifungal activity against Candida parapsilosis after 24 hrs by broth microdilution assay. The conditions noted are these: Lodderomyces parapsilosis. Format: functional. A digest of the protocol:
as §1

Assay [14] concerns Candida albicans. Put plainly: Antifungal activity against Candida albicans CA-6 infected in CD1 mouse assessed as reduction of inflammatory foci in kidney at 10 mg/kg, ip pretreated 2 hrs before fungus-challenge and once daily for 6 days measured 7 days post-infection by periodic acid-Schiff staining. The class given is functional, organism-based. More on the design: dose 10 mg/kg. A digest of the protocol:
(§3)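 CD1 mice were challenged i.v. with 7 × 10⁵ CA-6 per mouse. Dosing was 10 mg/kg 2 h before challenge, then once daily for 6 days. Kidneys were excised 7 days post-infection, formalin-fixed and paraffin-embedded. Sections were stained with periodic acid-Schiff and assessed histologically for fungal cells and inflammatory foci.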

Assay [15] has as its system Candida albicans. The assay is described as follows: Antifungal activity against Candida albicans CA-6 infected in CD1 mouse assessed as reduction of fungal burden in kidneys at 10 mg/kg, ip pretreated 2 hrs before fungus-challenge and once daily for 6 days measured 7 days post-infection. The conditions noted are these: Kidney. More on the design: dose 10 mg/kg. The class given is functional, organism-based. A digest of the protocol:
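Female outbred CD1 mice, 8–10 weeks old, were infected i.v. on day 0 with 2.5 × 10⁵ CA-6 blastospores. Dosing was 10 mg/kg i.p. 2 h before challenge, then daily for 6 days; vehicle was 0.2 ml 2% EtOH in saline i.p. At day 7, kidney homogenates were serially diluted and plated on Sabouraud agar for CFU. Three experiments, 4 mice/group.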

For assay [16], the system named is Candida albicans. Put plainly: Antifungal activity against Candida albicans CA-6 infected in CD1 mouse assessed as survival days in 30 days observation period at 10 mg/kg, ip pretreated 2 hrs before fungus-challenge and once daily for 6 days. Format: functional. The conditions noted are these: route intraperitoneal. A digest of the protocol: as §2
The test system of assay [17] is Candida albicans. The assay is described as follows: Antifungal activity against Candida albicans CA-6 infected in CD1 mouse assessed as reduction of fungal burden in kidneys treated with 0.3 ml serum of 10 mg/kg, ip dosed mouse collected after 1 hr determined 7 days post-infection. The class given is functional, organism-based. Also noted: dose 10 mg/kg. The settings on record: Kidney. A digest of the protocol: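 Donor mice received 10 mg/kg i.p. or vehicle (0.2 ml 2% EtOH in saline); serum was collected 1 h later. Recipient CD1 mice received 0.3 ml serum i.p. 1 h before i.v. challenge with 7 × 10⁵ CA-6 per mouse. Kidney CFU were counted on Sabouraud agar 7 days after challenge.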

Assay [18] relates to Candida albicans. The assay is described as follows: Antifungal activity against Candida albicans CA-6 infected in CD1 mouse assessed as reduction fungal cell number in kidney at 10 mg/kg, ip pretreated 2 hrs before fungus-challenge and once daily for 6 days measured 7 days post-infection by periodic acid-Schiff staining. The class given is functional, organism-based. More on the design: dose 10 mg/kg. A digest of the protocol:
as §3

For `CN1C(=O)COc2ccc(OC[C@@H]3CO[C@](Cn4ccnc4)(c4ccc(Cl)cc4Cl)O3)cc21` (relative stereo), the MIC in assay [1] is more than 500 µg/mL; in assay [2] it was 15.6 µg/mL (≈ 31.8 µM); in assay [3], 250 µg/mL (≈ 510 µM); in [4], 1.95 µg/mL (≈ 3.98 µM); in [5], 0.03 µg/mL (≈ 0.0612 µM); in assay [6], more than 500 µg/mL. Moreover, the MIC in assay [7] is 15.6 µg/mL (≈ 31.8 µM); in [8], 0.49 µg/mL (≈ 0.999 µM); in [9], more than 500 µg/mL; in assay [11], 0.49 µg/mL (≈ 0.999 µM); in assay [12], more than 500 µg/mL; in assay [13], more than 500 µg/mL. Further, the outcome in assay [10] was inactive.

Take `CCCCC1Oc2ccc(OC[C@H]3CO[C@](Cn4ccnc4)(c4ccc(Cl)cc4Cl)O3)cc2N(C)C1=O` (relative stereo): the MIC in [1] is 125 µg/mL (≈ 229 µM); in assay [2] it was 31.2 µg/mL (≈ 57.2 µM); in assay [3], 125 µg/mL (≈ 229 µM); in assay [4] it was 7.8 µg/mL (≈ 14.3 µM); in [5], 1.95 µg/mL (≈ 3.57 µM); in assay [6] it was 125 µg/mL (≈ 229 µM). The MIC worked out at 3.9 µg/mL (≈ 7.14 µM) in [7]; 0.49 µg/mL (≈ 0.897 µM) in [8]; 31.2 µg/mL (≈ 57.2 µM) in assay [9]; 0.49 µg/mL (≈ 0.897 µM) in [11]; 3.9 µg/mL (≈ 7.14 µM) in assay [12]; 31.2 µg/mL (≈ 57.2 µM) in [13]. Further, the result in assay [14], in [15], in assay [17] and in assay [18] was Active. Also, in assay [16], the Activity came to 23 days.

With `CCCCC1Oc2ccc(OC[C@@H]3CO[C@](Cn4ccnc4)(c4ccc(Cl)cc4Cl)O3)cc2N(C)C1=O` (relative stereo), the MIC in assay [1] is more than 500 µg/mL; in assay [2], 62.5 µg/mL (≈ 114 µM); in assay [3], more than 500 µg/mL; in assay [4] it was 7.8 µg/mL (≈ 14.3 µM); in assay [5], 3.9 µg/mL (≈ 7.14 µM); in assay [6], more than 500 µg/mL. Besides, the MIC in assay [7] amounted to 3.9 µg/mL (≈ 7.14 µM); in [8] it was 0.49 µg/mL (≈ 0.897 µM); in assay [9], 500 µg/mL (≈ 915 µM); in assay [11] it was 0.49 µg/mL (≈ 0.897 µM); in assay [12], 7.8 µg/mL (≈ 14.3 µM); in assay [13] it was 125 µg/mL (≈ 229 µM). For the same molecule, the outcome in assay [14], in assay [15], in assay [17] and in assay [18] was Active. Moreover, in assay [10] (route intraperitoneal), the Activity is on record as 50%.

Take `CN1C(=O)COc2ccc(OC[C@H]3CO[C@](Cn4ccnc4)(c4ccc(Cl)cc4Cl)O3)cc21` (relative stereo): the MIC in assay [1] is more than 500 µg/mL; in [2], 7.8 µg/mL (≈ 15.9 µM); in assay [3], more than 500 µg/mL; in assay [4], 0.24 µg/mL (≈ 0.489 µM); in [5] it was 0.0019 µg/mL (≈ 0.00387 µM); in assay [6], more than 500 µg/mL. Further, the MIC in assay [7] was 15.6 µg/mL (≈ 31.8 µM); in assay [8], 0.49 µg/mL (≈ 0.999 µM); in assay [9] it was more than 500 µg/mL; in assay [11] it was 0.49 µg/mL (≈ 0.999 µM); in assay [12] it was more than 500 µg/mL; in [13], 250 µg/mL (≈ 510 µM). For the same molecule, the result in assay [10] was inactive.

Turning to `CC(=O)N1CCN(c2ccc(OCC3COC(Cn4ccnc4)(c4ccc(Cl)cc4Cl)O3)cc2)CC1` (centres undefined) [KETOCONAZOLE], the MIC in assay [1] worked out at 15.6 µg/mL (≈ 29.4 µM); in [2] it was 0.12 µg/mL (≈ 0.226 µM); in assay [3], 1.95 µg/mL (≈ 3.67 µM); in [4], 0.00095 µg/mL (≈ 0.00179 µM); in assay [5], 0.00012 µg/mL (≈ 0.000226 µM); in assay [6] it was 15.6 µg/mL (≈ 29.4 µM). In addition, the MIC in assay [7] was 0.49 µg/mL (≈ 0.922 µM); in assay [8], less than 0.0076 µg/mL; in assay [9], 0.00095 µg/mL (≈ 0.00179 µM); in [11], less than 0.0076 µg/mL; in assay [12], 0.97 µg/mL (≈ 1.83 µM); in [13] it was less than 6e-05 µg/mL.

Turning to `OC(Cn1cncn1)(Cn1cncn1)c1ccc(F)cc1F` [FLUCONAZOLE], the minimum inhibitory concentration (MIC) in [1] is more than 500 µg/mL; in assay [2], 125 µg/mL (≈ 408 µM); in [3], 250 µg/mL (≈ 816 µM); in assay [4], 3.9 µg/mL (≈ 12.7 µM); in assay [5] it was 0.49 µg/mL (≈ 1.6 µM); in assay [6], more than 500 µg/mL. Moreover, the MIC in [7] was 250 µg/mL (≈ 816 µM); in assay [8], less than 0.0076 µg/mL; in [9] it was 15.6 µg/mL (≈ 50.9 µM); in [11], less than 0.0076 µg/mL; in [12], more than 500 µg/mL; in [13], 7.8 µg/mL (≈ 25.5 µM). Moreover, the outcome in assay [14], in [15], in [17] and in [18] was Active. Besides, the Activity in assay [10] (route intraperitoneal) is 75%.
